Test results taken from ChEMBL document CHEMBL4184291, “Discovery of N-arylpyrroles as agonists of GPR120 for the treatment of type II diabetes” (Bioorg Med Chem Lett, 2018).

Columns and labels:
[1] = Half life in mouse at 1.15 mg/kg, iv by LC-MS/MS analysis; type: ADME, organism-based; conditions: in vivo
[2] = molecular target: Cytochrome P450 3A4 (Homo sapiens, UniProt P08684); assay: Inhibition of CYP3A4 (unknown origin); type: ADME
[3] = Cmax in dog at 5 mg/kg, po by LC-MS/MS analysis; type: ADME, organism-based, Canis lupus familiaris; parameters: dose 5 mg/kg, route oral; conditions: in vivo
[4] = test system: Cavia porcellus; assay: Cardiotoxicity in guinea pig assessed as effect on ECG morphology at 22.4 mg/kg; type: toxicity, organism-based; conditions: in vivo
[5] = Half life in mouse at 14.6 mg/kg, po by LC-MS/MS analysis; type: ADME, organism-based; conditions: in vivo
[6] = test system: Mus musculus; assay: Antiobesity activity in diet-induced obesity C57Bl6/J mouse model assessed as basal insulin level in plasma at 10 mg/kg bid for 15 days measured on day 15 post 6 hrs fasting (reference value: 16959 +/- 4943 pg/ml); type: functional
[7] = test system: Mus musculus; assay: Antiobesity activity in diet-induced obesity C57Bl6/J mouse model assessed as change in plasma insulin level at 10 mg/kg qd for 15 days measured on day 15 post 6 hrs fasting; type: functional
[8] = test system: Mus musculus; assay: Glucose lowering effect in GPR120 knock out mouse assessed as plasma glucose AUC at 10 mg/kg administered 30 mins prior to glucose challenge measured up to 90 mins post dose by ipGTT (reference value: 7319 mg/dL.min); type: functional, organism-based; parameters: time < 1.5 hr, dose 10 mg/kg
Procedure, shortened: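 Intraperitoneal glucose tolerance test in GPR120 knockout mice at 10 mg/kg. Wild-type mice were run in parallel, and glucose lowering was compared with vehicle-treated animals.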

[9] = test system: Mus musculus; assay: Antidiabetic activity in diet-induced obese C57Bl/6 mouse model assessed as change in plasma glucose AUC at 1 mg/kg, po administered 30 mins prior to glucose challenge measured up to 90 mins post dose by OGTT; type: functional
Procedure, shortened: (§1)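 Diet-induced obese mice dosed orally at 0.1–3.0 mg/kg 30 min before an oral glucose load (time 0). Glucose followed from 30 min pre-glucose to 90 min post-glucose. Saxagliptin 1 mg/kg was the positive control.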

[10] = test system: Mus musculus; assay: Antiobesity activity in diet-induced obesity C57Bl6/J mouse model assessed as basal glucose level in plasma at 10 mg/kg bid for 15 days measured on day 15 post 6 hrs fasting (reference value: 187 +/- 24 mg/dL); type: functional
[11] = Half life in mouse liver microsomes; type: ADME, microsome
[12] = molecular target: T1, Free fatty acid receptor 4 (Rattus norvegicus, UniProt Q2AC31); assay: Agonist activity at recombinant rat GPR120 expressed in HEK293 cells; type: functional, cell-based
T1 sequence (Q2AC31 whole entry): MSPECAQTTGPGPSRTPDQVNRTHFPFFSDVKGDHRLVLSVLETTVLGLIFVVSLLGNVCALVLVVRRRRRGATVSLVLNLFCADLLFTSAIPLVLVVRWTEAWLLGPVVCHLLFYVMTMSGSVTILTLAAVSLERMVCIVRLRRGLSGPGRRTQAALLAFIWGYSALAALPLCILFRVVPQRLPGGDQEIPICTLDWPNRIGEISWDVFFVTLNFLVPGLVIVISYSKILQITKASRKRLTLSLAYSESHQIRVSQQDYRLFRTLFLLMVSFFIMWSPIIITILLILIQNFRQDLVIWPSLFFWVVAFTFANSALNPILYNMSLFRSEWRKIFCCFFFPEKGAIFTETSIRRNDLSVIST

[13] = test system: Mus musculus; assay: Antiobesity activity in diet-induced obesity C57Bl6/J mouse model assessed as final glucose level in plasma at 10 mg/kg bid for 15 days measured on day 15 post 6 hrs fasting (reference value: 184 +/- 30 mg/dL); type: functional
[14] = molecular target: T2, Free fatty acid receptor 4 (Homo sapiens, UniProt Q5NUL3); assay: Agonist activity at GPR120 in human HT-29 cells assessed as intracellular calcium flux; type: functional, cell-based
T2 sequence (Q5NUL3 whole entry): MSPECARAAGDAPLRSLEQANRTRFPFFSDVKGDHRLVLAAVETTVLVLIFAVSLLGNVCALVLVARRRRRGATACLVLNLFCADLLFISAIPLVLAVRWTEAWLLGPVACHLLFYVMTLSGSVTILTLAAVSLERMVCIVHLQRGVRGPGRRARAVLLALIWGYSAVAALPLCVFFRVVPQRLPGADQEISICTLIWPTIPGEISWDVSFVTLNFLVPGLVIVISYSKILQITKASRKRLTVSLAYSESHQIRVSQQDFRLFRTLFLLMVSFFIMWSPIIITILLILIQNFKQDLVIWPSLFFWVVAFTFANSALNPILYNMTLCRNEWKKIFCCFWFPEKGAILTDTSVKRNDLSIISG
Procedure, shortened: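 Calcium-flux EC50 measured in HT-29 cells, a low-expressing line with endogenous GPR120.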

[15] = test system: Mus musculus; assay: Antiobesity activity in diet-induced obesity C57Bl6/J mouse model assessed as final insulin level in plasma at 10 mg/kg qd for 15 days measured on day 15 post 6 hrs fasting (reference value: 7304 +/- 2967 pg/ml); type: functional
[16] = molecular target: 5-hydroxytryptamine receptor 5A (Homo sapiens) (UniProt P47898); assay: Displacement of […] from recombinant human 5-HT5A at 10 uM after 60 mins by scintillation counting method relative to control
Sequence of 5-hydroxytryptamine receptor 5A (Homo sapiens) (P47898 whole entry): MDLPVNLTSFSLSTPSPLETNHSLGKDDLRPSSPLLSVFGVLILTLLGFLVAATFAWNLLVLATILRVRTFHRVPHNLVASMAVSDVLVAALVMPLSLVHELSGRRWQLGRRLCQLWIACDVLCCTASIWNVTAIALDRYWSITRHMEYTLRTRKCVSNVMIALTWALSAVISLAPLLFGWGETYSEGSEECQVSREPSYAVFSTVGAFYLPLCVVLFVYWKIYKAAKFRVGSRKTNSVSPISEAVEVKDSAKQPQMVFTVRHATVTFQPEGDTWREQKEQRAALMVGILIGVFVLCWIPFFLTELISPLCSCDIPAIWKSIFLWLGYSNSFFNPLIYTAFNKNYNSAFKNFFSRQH

[17] = Half life in rat at 10 mg/kg, po by LC-MS/MS analysis; type: ADME, organism-based; conditions: in vivo
[18] = Oral bioavailability in rat at 10 mg/kg by LC-MS/MS analysis; type: ADME, organism-based; conditions: in vivo
[19] = Clearance in rat at 2 mg/kg, iv by LC-MS/MS analysis; type: ADME, organism-based; conditions: in vivo
[20] = test system: Mus musculus; assay: Antiobesity activity in diet-induced obesity C57Bl6/J mouse model assessed as basal insulin level in plasma at 10 mg/kg qd for 15 days measured on day 15 post 6 hrs fasting (reference value: 16959 +/- 4943 pg/ml); type: functional
[21] = test system: Mus musculus; assay: Antidiabetic activity in diet-induced obese C57Bl/6 mouse model assessed as change in plasma glucose AUC at 0.3 mg/kg, po administered 30 mins prior to glucose challenge measured up to 90 mins post dose by OGTT; type: functional; procedure, shortened: as §1
[22] = Half life in dog at 5 mg/kg, po by LC-MS/MS analysis; type: ADME, organism-based, Canis lupus familiaris; conditions: in vivo
[23] = test system: Mus musculus; assay: Antidiabetic activity in diet-induced obese C57Bl/6 mouse model assessed as plasma concentration required to show reduction in glucose level at 3 mg/kg administered 30 mins prior to glucose challenge measured up to 90 mins post dose by OGTT; type: functional
[24] = test system: Mus musculus; assay: Antiobesity activity in diet-induced obesity C57Bl6/J mouse model assessed as change in plasma glucose level at 10 mg/kg qd for 15 days measured on day 15 post 6 hrs fasting; type: functional
[25] = test system: Mus musculus; assay: Antidiabetic activity in diet-induced obese C57Bl/6 mouse model assessed as change in plasma glucose AUC at 0.1 mg/kg, po administered 30 mins prior to glucose challenge measured up to 90 mins post dose by OGTT; type: functional; procedure, shortened: as §1
[26] = Cmax in guinea pig at 22.4 mg/kg; type: ADME, organism-based, Cavia porcellus; parameters: dose 22.4 mg/kg; conditions: in vivo
[27] = test system: Cavia porcellus; assay: Cardiotoxicity in guinea pig assessed as effect on QT interval at 22.4 mg/kg; type: toxicity, organism-based; conditions: in vivo
[28] = molecular target: Free fatty acid receptor 1 (Homo sapiens, UniProt O14842); assay: Agonist activity at human GPR40; type: functional
Sequence of Free fatty acid receptor 1 (O14842 whole entry): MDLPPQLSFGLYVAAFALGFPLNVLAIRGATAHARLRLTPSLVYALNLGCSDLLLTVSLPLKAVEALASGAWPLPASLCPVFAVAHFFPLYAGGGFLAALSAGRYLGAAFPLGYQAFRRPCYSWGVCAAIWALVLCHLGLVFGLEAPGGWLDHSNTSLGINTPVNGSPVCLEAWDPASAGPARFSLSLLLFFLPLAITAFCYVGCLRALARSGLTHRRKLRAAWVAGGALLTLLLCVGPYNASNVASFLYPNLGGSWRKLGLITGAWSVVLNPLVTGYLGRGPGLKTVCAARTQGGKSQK

[29] = test system: Mus musculus; assay: Antidiabetic activity in po dosed diet-induced obese C57Bl/6 mouse model assessed as decrease in plasma glucose AUC administered 30 mins prior to glucose challenge measured up to 90 mins post dose by OGTT; type: functional, organism-based; procedure, shortened: as §1

Sequence of Cytochrome P450 3A4 (P08684 whole entry): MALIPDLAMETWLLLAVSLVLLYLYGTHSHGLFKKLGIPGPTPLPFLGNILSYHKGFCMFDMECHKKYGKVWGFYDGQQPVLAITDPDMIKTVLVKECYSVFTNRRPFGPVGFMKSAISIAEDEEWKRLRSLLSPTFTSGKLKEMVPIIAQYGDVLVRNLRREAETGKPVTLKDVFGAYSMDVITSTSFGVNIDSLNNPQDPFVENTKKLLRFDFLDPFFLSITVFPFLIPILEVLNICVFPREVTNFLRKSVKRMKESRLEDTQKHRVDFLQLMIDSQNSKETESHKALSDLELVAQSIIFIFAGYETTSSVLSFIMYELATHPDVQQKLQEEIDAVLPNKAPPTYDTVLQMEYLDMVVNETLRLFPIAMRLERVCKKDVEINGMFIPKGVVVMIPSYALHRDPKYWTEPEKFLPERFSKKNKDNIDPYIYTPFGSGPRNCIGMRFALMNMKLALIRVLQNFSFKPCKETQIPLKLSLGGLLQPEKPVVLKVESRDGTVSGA

half-life [1]: 4.14 h | INH [2]: > 10 µM | Cmax [3]: 8.92 µg/mL | half-life [5]: 3.45 h | half-life [11]: 2.58 h | EC50 [12]: 713 nM | EC50 [14]: 137 nM | inhibition [16]: 58% | half-life [17]: 2.87 h | bioavailability [18]: 116% | clearance [19]: 3.2 mL/min/kg | half-life [22]: 4.37 h | Cmax [26]: 105 µg/mL | EC50 [28]: 3340 nM
SMILES: O=C(O)CCc1cc(F)c(OCc2c(C(F)(F)F)ccn2-c2ccc(Cl)cc2)c(F)c1
Activity [4]: Non-Toxic | Activity [6]: 16966 pg/mL | Activity [7]: 457 pg/mL | AUC [8]: 7430 mg/dL·min | Activity [9]: -54% | Activity [10]: 203 mg/dL | Activity [13]: 170 mg/dL | Activity [15]: 7756 pg/mL | Activity [20]: 17395 pg/mL | Activity [21]: -9% | EC [23]: 32 nM | Activity [24]: -23.7 mg/dL | Activity [25]: 8% | Activity [27]: Non-Toxic | Activity [29]: Dose-dependent effect
